Screens (PubChem BioAssay)
Mcl1-Noxa inh – Mcl-1/Noxa interaction inhibition; Q07820; TR-FRET Mcl-1/Noxa peptide binding, 2 h; inhibition, % at 21.7 µM; hit rate 1.5% among 220,000;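 active = compounds that cut the protein-peptide binding signal by more than 50% relative to plate controls in a single-dose test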;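 note: His-tagged Mcl-1 with rhodamine Noxa BH3 peptide and terbium anti-His antibody; 0% = Mcl-1 plus Noxa peptide wells and 100% = peptide-only wells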
14-3-3 Bad inh – disrupts binding of bovine 14-3-3 zeta to phospho-Bad peptide | inhibition, % at 21.7 µM | AID 781 | hit rate 0.71% among 220,000 | P63103 | TR-FRET 14-3-3zeta/Dy647-pBad peptide displacement, 1 h;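 active = inhibition above about 70%, limit read from the data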;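 note: 0% = full 14-3-3 plus peptide FRET controls and 100% = background without 14-3-3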
Target sequence (P63103 whole entry, looked up): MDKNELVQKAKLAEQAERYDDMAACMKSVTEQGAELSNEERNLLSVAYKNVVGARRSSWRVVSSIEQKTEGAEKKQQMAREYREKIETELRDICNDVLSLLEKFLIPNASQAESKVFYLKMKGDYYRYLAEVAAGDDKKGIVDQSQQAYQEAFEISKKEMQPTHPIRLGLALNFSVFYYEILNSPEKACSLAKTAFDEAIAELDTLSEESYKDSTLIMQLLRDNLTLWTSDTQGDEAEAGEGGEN
Bim-Mcl-1 – inhibitors of Bim-Mcl-1 interaction, human; AID 1009; Bead-based flow cytometry, Bim peptide-Mcl-1 binding; hit rate 0.1% among 190,000; inhibition, % at 10 µM; in the data active = inhibition above about 40%;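 note: 0% = no compound tracer wells and 100% = peptide blocker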
Hck-Nef inh – human Hck-Nef kinase inhibition | inhibition, % at 20 µM | Recombinant Hck-YEEI plus Nef, Z-Lyte FRET kinase assay | AID 463187 | hit rate 0.68% among 220,000;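 active = Hck-Nef kinase inhibition above about 50%, limit read from the data; inactive = inhibition below that limit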;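 note: 0% = DMSO with Hck plus Nef and 100% = Hck alone without Nef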
Biofilm kill mix – mixtures killing C. albicans biofilm; AID 1242; hit rate 0.02% among 120,000; C. albicans biofilm persisters + clotrimazole, fluorescence viability; primary screen in compound mixtures of four per well; inhibition, % at 7.6 µM;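 active = inhibition above 30.3% in the primary screen of four-compound pools, then above 30% when the compound was retested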;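 note: compounds exposed to preformed 24 h biofilms for 48 h; 0% = untreated biofilm control and 100% = clotrimazole plus chlorhexidine kill blank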
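Incubation: 24 h biofilm formation, then 48 h compound exposure, 37 °C | Material: C. albicans biofilms | Buffer or medium: RPMI/MOPS medium, pH 7.0 | Measured by: 2-h Alamar Blue fluorescence, 535/590 nm excitation/emission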
Mcl1 Bid PPI – Mcl-1/Bid interaction inhibition. Q07820. TR-FRET Mcl-1/Bid-Dy647 peptide binding, 1536-well. inhibition, % at 21.7 µM. hit rate 0.97% among 220,000. AID 1021;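 active = compounds that cut the binding signal by more than half at the single screening dose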;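 note: His-tagged Mcl-1 with europium anti-His antibody binding Bid BH3 peptide; 0% = Mcl-1 plus peptide wells and 100% = peptide-only wells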
Numbers without * were called inactive. An excerpt weighted towards active compounds, which were near 3.2% of everything screened.

Results for Cc1ccc(S(=O)(=O)NCC(=O)NCC(=O)N2CCN(c3ncccn3)CC2)cc1C ?
Mcl1-Noxa inh: 14.5; 14-3-3 Bad inh: 5.8; Hck-Nef inh: 3.4; Biofilm kill mix: 21.0; Mcl1 Bid PPI: 7.4

Results for CCOC(=O)c1c(CN2CCN(C)CC2)oc2ccc(OC)cc12 ?
Mcl1-Noxa inh: 12.5; 14-3-3 Bad inh: 78.6*; Bim-Mcl-1: -2.0; Hck-Nef inh: 1.0; Mcl1 Bid PPI: 41.0

How did COc1ccc(C(=O)OCC(=O)Nc2cc(C)on2)c(OC)c1OC do in these assays?
Mcl1-Noxa inh: -0.4; 14-3-3 Bad inh: 6.2; Bim-Mcl-1: -3.0; Hck-Nef inh: -44.2; Biofilm kill mix: 20.0; Mcl1 Bid PPI: 10.1

What do the screens show for `Cc1ccc(NC(=O)c2ccc([N+](=O)[O-])cc2Cl)nc1`?
Mcl1-Noxa inh: -12.6; 14-3-3 Bad inh: 16.0; Bim-Mcl-1: -5.0; Hck-Nef inh: 1.4; Biofilm kill mix: 11.0; Mcl1 Bid PPI: -20.2

Results for COc1ccc(NC(=S)NN2C(C)CCCC2C)cc1 (stereo not drawn) ?
Mcl1-Noxa inh: 52.4*; 14-3-3 Bad inh: -7.8; Bim-Mcl-1: -9.0; Hck-Nef inh: 0.4; Biofilm kill mix: 21.9; Mcl1 Bid PPI: 41.9

How did Cn1c(N)c(C(=O)Nc2ccc3ccccc3c2)sc1=S do in these assays?
Mcl1-Noxa inh: 66.0*; 14-3-3 Bad inh: 43.7; Bim-Mcl-1: -9.0; Hck-Nef inh: 0.8; Mcl1 Bid PPI: 44.5

What do the screens show for `O=C(c1ccco1)N1CCN(C(=O)c2cc(-c3ccccn3)nc3ccc(Cl)cc23)CC1`?
Mcl1-Noxa inh: 64.4*; 14-3-3 Bad inh: -8.3; Bim-Mcl-1: 0.0; Hck-Nef inh: 2.3; Mcl1 Bid PPI: -5.6

How did COc1ccc(CCN(Cc2cc3ccc(C)cc3[nH]c2=O)C(C)=O)cc1OC do in these assays?
Mcl1-Noxa inh: 4.5; 14-3-3 Bad inh: 0.7; Hck-Nef inh: -40.3; Biofilm kill mix: 25.7; Mcl1 Bid PPI: -3.1

How did Cn1ncc(S(=O)(=O)Cc2ccccc2)c(Cl)c1=O do in these assays?
Mcl1-Noxa inh: 68.4*; 14-3-3 Bad inh: 22.7; Hck-Nef inh: -49.2; Biofilm kill mix: 9.0; Mcl1 Bid PPI: -5.4

Results for CCOc1ccc(C(=O)Nc2nnn(CC)n2)cc1 ?
Mcl1-Noxa inh: -8.2; 14-3-3 Bad inh: -0.7; Bim-Mcl-1: 62.0*; Hck-Nef inh: 0.7; Mcl1 Bid PPI: -49.5

What do the screens show for `O=C(CCS(=O)(=O)c1ccc(Br)cc1)Nc1cc(F)ccc1F`?
Mcl1-Noxa inh: 7.6; 14-3-3 Bad inh: -7.4; Bim-Mcl-1: -3.0; Hck-Nef inh: 8.8; Biofilm kill mix: 3.2; Mcl1 Bid PPI: -34.6

How did Cc1cc(NC(=O)/C=C/c2ccccc2Cl)n(-c2nc3ccccc3[nH]2)n1 do in these assays?
Mcl1-Noxa inh: -18.6; 14-3-3 Bad inh: 24.5; Bim-Mcl-1: 0.0; Hck-Nef inh: 7.2; Biofilm kill mix: 15.5; Mcl1 Bid PPI: 66.1*

How did COCCCNC(=O)c1cc2c(=O)n3cc(C)ccc3nc2nc1NCC1CCCO1 (stereo not drawn) do in these assays?
Mcl1-Noxa inh: -1.1; 14-3-3 Bad inh: 0.2; Bim-Mcl-1: -10.0; Hck-Nef inh: 193.3*; Biofilm kill mix: 9.2; Mcl1 Bid PPI: 65.6*

How did Brc1cccc(OCCOCCn2ccnc2)c1 do in these assays?
Mcl1-Noxa inh: 14.6; 14-3-3 Bad inh: 69.0; Bim-Mcl-1: 0.0; Hck-Nef inh: 0.7; Mcl1 Bid PPI: 71.6*

Results for CC(NC(=O)COc1ccc(N(C)S(=O)(=O)c2ccccc2)cc1)c1ccccc1 (stereo not drawn) ?
Mcl1-Noxa inh: 7.3; 14-3-3 Bad inh: -5.8; Bim-Mcl-1: -3.0; Hck-Nef inh: -0.5; Biofilm kill mix: 9.3; Mcl1 Bid PPI: -29.7

Results for COc1cc([N+](=O)[O-])cc(/C=N/NC(=O)c2cncc(Br)c2)c1O ?
Mcl1-Noxa inh: -25.2; 14-3-3 Bad inh: -23.3; Hck-Nef inh: 7.3; Biofilm kill mix: 12.3; Mcl1 Bid PPI: -125.3

How did CC(=O)Nc1ccc2nc(NC(=O)COc3ccc([N+](=O)[O-])cc3)sc2c1 do in these assays?
Mcl1-Noxa inh: 56.2*; 14-3-3 Bad inh: 4.2; Bim-Mcl-1: -1.0; Hck-Nef inh: 20.6; Biofilm kill mix: 30.4; Mcl1 Bid PPI: 35.2
